Measured values from ChEMBL document CHEMBL4024779, “Novel Terminal Bipheny-Based Diapophytoene Desaturases (CrtN) Inhibitors as Anti-MRSA/VISR/LRSA Agents with Reduced hERG Activity” (J Med Chem, 2018).
Calls of active or inactive are those of the source. No cut-off for these calls is given here.

Experiments:
[1] = system: Staphylococcus aureus; test: In vivo anti-virulence activity against methicillin-resistant Staphylococcus aureus Mu50 infected in BALB/c mouse model assessed as reduction in bacterial load in kidneys at 0.4 mg bid for 3.5 days administered intraperitoneally 6 hrs post infection by serial dilution method; format: functional; design: scale not given: the % may be the effect or the level left
Outline: (§1)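 Mice (n=10 per group) infected retro-orbitally with S. aureus Mu50 (1.1 × 10^9 or 1.3 × 10^9 CFU) or NRS271 (2.3 × 10^8 CFU). Compound given i.p. b.i.d., either 6 h after infection for 3.5 d or 24 h before infection for 4.5 d. Mice killed after 4.5 d; log10 CFU per organ counted in kidneys and hearts. Two-tailed Mann−Whitney test.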

[2] = system: Staphylococcus aureus; test: In vivo anti-virulence activity against methicillin-resistant Staphylococcus aureus Mu50 infected in BALB/c mouse model assessed as reduction in bacterial load in kidneys at 0.1 mg bid for 3.5 days administered intraperitoneally 6 hrs post infection by serial dilution method; format: functional; design: scale not given: the % may be the effect or the level left; outline: as §1
[3] = system: Staphylococcus aureus; test: In vivo anti-virulence activity against methicillin-resistant Staphylococcus aureus Mu50 infected in BALB/c mouse model assessed as reduction in bacterial load in heart at 0.1 mg bid for 3.5 days administered intraperitoneally 6 hrs post infection by serial dilution method; format: functional; design: scale not given: the % may be the effect or the level left
Outline: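 Mice were challenged with 1.3 × 10^9 CFU Mu50. Compound was given intraperitoneally, either 24 h before or 6 h after infection. Log10 CFU was counted in kidneys and hearts.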

[4] = Cytotoxicity against HEK293 cells after 43 hrs by Alamar blue dye-based fluorescence assay; format: cell-based; details: human
[5] = system: Staphylococcus aureus; test: In vivo anti-virulence activity against Staphylococcus aureus Newman infected in BALB/c mouse model assessed as reduction in bacterial load in kidneys at 0.1 mg bid for 3.5 days administered intraperitoneally 6 hrs post infection by serial dilution method; format: functional, organism-based
Outline: (§2)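 Mice (n=10 per group) got 2.3 × 10^7 CFU S. aureus Newman by retro-orbital injection. Compound was given intraperitoneally b.i.d., either 24 h before infection (4.5 d) or 6 h after infection (3.5 d). Mice were sacrificed after 4.5 d and CFU counted in kidneys and hearts. Groups were compared by two-tailed Mann-Whitney test.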

[6] = system: Staphylococcus aureus; test: Antibacterial activity against methicillin-resistant Staphylococcus aureus Mu50 assessed as change in bacterial growth at 0.2 mM […]; format: functional
[7] = system: Trichophyton rubrum; test: In vitro antifungal activity against Trichophyton rubrum after 7 days by serial dilution method; format: functional; details: 168 h
[8] = system: Staphylococcus aureus; test: Antibacterial activity against methicillin-resistant Staphylococcus aureus USA300 LAC assessed as change in bacterial growth at 0.2 mM […]; format: functional
[9] = molecular target: T1, 4,4'-diapophytoene desaturase (4,4'-diaponeurosporene-forming) (Staphylococcus aureus (strain USA300), UniProt Q2FDU6); test: Inhibition of CrtN in methicillin-resistant Staphylococcus aureus LAC USA300 assessed as reduction in staphyloxanthin levels after 48 hrs by spectrophotometric method-based pigment inhibition assay
T1 sequence (Q2FDU6 whole entry): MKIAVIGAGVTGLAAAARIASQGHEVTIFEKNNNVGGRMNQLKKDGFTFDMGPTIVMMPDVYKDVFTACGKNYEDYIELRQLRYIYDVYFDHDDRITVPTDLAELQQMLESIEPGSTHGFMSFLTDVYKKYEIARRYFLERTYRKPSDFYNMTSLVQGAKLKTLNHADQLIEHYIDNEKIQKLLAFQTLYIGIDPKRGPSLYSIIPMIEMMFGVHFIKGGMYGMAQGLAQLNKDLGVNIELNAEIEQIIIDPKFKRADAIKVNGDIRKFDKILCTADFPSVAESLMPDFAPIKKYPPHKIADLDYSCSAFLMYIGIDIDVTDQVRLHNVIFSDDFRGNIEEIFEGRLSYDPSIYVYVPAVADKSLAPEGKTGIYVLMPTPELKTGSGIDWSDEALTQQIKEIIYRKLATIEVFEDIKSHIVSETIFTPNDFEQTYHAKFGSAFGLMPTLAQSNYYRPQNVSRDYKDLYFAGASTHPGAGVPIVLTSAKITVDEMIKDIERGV

[10] = system: Staphylococcus aureus; test: In vivo anti-virulence activity against methicillin-resistant Staphylococcus aureus Mu50 infected in BALB/c mouse model assessed as reduction in bacterial load in heart at 0.4 mg bid for 4.5 days administered intraperitoneally 24 hrs prior to infection by serial dilution method; format: functional; design: scale not given: the % may be the effect or the level left; outline: as §1
[11] = molecular target: T2, 4,4'-diapophytoene desaturase (4,4'-diaponeurosporene-forming) (Staphylococcus aureus (strain Newman), UniProt O07855); test: Inhibition of CrtN in Staphylococcus aureus Newman after 12 resistant development passages under 0.15% v/v H2O2 assessed as reduction in staphyloxanthin levels under IC90 level after 48 hrs by spectrophotometric method-based pigment inhibition assay; design: species or system Staphylococcus aureus subsp. aureus str. Newman
T2 sequence (O07855 whole entry): T1 sequence (Q2FDU6 whole entry)

[12] = system: Staphylococcus aureus; test: Chemo-sensitization activity in non-pigmented Staphylococcus aureus Newman assessed as increase in H2O2-induced bacterial death by measuring survival rate at 1 uM pre-incubated for 24 hrs followed by H2O2 addition measured after 30 mins by serial dilution method (reference value: 33.3%); format: functional
Outline: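 S. aureus Newman was pre-incubated with 1 µM compound, with N-acetylcysteine as antioxidant control, or mock-treated. Cells were then exposed to 1.5% H2O2. Percent bacterial survival was compared with the mock-treated culture.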

[13] = system: Staphylococcus aureus; test: In vivo anti-virulence activity against Staphylococcus aureus Newman infected in BALB/c mouse model assessed as reduction in bacterial load in heart at 0.4 mg bid for 4.5 days administered intraperitoneally 24 hrs prior to infection by serial dilution method; format: functional, organism-based; outline: as §2
[14] = system: Staphylococcus aureus; test: Chemo-sensitization activity in human whole blood infected with compound-pre-treated non-pigmented Staphylococcus aureus Newman strain assessed as whole blood-induced bacterial killing by measuring survival rate at 1 uM after 6 hrs by serial dilution method (reference value: 13.3%); format: functional
[15] = system: Staphylococcus aureus; test: In vivo anti-virulence activity against methicillin-resistant Staphylococcus aureus NRS271 infected in BALB/c mouse model assessed as reduction in bacterial load in kidneys at 0.4 mg bid for 4.5 days administered intraperitoneally 24 hrs prior to infection by serial dilution method; format: functional; design: scale not given: the % may be the effect or the level left; outline: as §1
[16] = system: Staphylococcus aureus; test: In vivo anti-virulence activity against methicillin-resistant Staphylococcus aureus NRS271 infected in BALB/c mouse model assessed as reduction in bacterial load in heart at 0.1 mg bid for 3.5 days administered intraperitoneally 6 hrs post infection by serial dilution method; format: functional; design: scale not given: the % may be the effect or the level left; outline: as §1
[17] = system: Staphylococcus aureus; test: In vivo anti-virulence activity against Staphylococcus aureus Newman infected in BALB/c mouse model assessed as reduction in bacterial load in heart at 0.4 mg bid for 3.5 days administered intraperitoneally 6 hrs post infection by serial dilution method; format: functional, organism-based; outline: as §2
[18] = system: Liver; test: In-vitro intrinsic clearance in human liver microsomes at 2 uM after 60 mins in presence of NADPH by LC-MS/MS method; format: ADME, microsome; details: 1 h
[19] = system: Staphylococcus aureus; test: In vivo anti-virulence activity against methicillin-resistant Staphylococcus aureus NRS271 infected in BALB/c mouse model assessed as reduction in bacterial load in kidneys at 0.1 mg bid for 4.5 days administered intraperitoneally 24 hrs prior to infection by serial dilution method; format: functional; design: scale not given: the % may be the effect or the level left; outline: as §1
[20] = system: Staphylococcus aureus; test: Antibacterial activity against methicillin-resistant Staphylococcus aureus NRS271 assessed as change in bacterial growth at 0.2 mM […]; format: functional
[21] = system: Staphylococcus aureus; test: In vivo anti-virulence activity against methicillin-resistant Staphylococcus aureus NRS271 infected in BALB/c mouse model assessed as reduction in bacterial load in kidneys at 0.4 mg bid for 3.5 days administered intraperitoneally 6 hrs post infection by serial dilution method; format: functional; design: scale not given: the % may be the effect or the level left; outline: as §1

Structure (SMILES)	Activity [1]	Activity [2]	Activity [3]	CC50 at 43 h [4]	Activity [5]	Activity [6]	MIC80 [7]	Activity [8]	IC50 [9]	Activity [10]	IC50 [11]	Activity [13]	Activity [15]	Activity [16]	Activity [17]	CLH [18]	Activity [19]	Activity [20]	Activity [21]	also measured
CN(C/C=C/c1ccc(-c2ccccc2)cc1)Cc1cccc2cc[nH]c12.Cl	>95%	>95%	>95%	26500 nM	inactive	inactive	> 64 µg/mL	inactive	4 nM	>95%	2.6 nM	inactive	>95%	>95%	inactive	20 µL/min/mg	>95%	inactive	>95%	Activity [12]: Active; Activity [14]: Active
CN(C/C=C/c1ccc(-c2ccccc2)cc1)Cc1coc2ccccc12.Cl	>95%	>95%	>95%	48100 nM	Active	inactive	64 µg/mL	inactive	1.9 nM	>95%	1.8 nM	Active	>95%	>95%	Active	1230 µL/min/mg	>95%	inactive	>95%	survival at 1 µM [12]: 3%; survival at 1 µM [14]: 1.3%
